The sample as a whole holds a higher share of hits than the screen did.
IDH1 R132H inh: IDH1 R132H (human) inhibition; O75874; IDH1 R132H reductase, diaphorase/resazurin fluorescence, 60 min; inhibition, % at 10 µM; 70,000 tested, 0.18% active; AID 624101; in the data active means inhibition above about 34%; inconclusive means no clear call, values can overlap the other calls; inactive means below about 11%
Target sequence (O75874 whole entry R132H): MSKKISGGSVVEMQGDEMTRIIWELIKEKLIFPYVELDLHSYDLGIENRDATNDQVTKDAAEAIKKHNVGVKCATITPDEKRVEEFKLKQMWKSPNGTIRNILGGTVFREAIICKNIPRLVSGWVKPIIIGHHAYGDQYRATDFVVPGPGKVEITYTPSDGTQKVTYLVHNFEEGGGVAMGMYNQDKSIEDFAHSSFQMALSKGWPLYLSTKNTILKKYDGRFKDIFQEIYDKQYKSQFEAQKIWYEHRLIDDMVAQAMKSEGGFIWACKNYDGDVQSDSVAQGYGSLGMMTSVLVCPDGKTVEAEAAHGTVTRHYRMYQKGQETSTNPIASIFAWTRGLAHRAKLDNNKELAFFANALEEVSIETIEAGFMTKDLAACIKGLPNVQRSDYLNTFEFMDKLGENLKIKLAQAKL
KDM4C inh: blocks human GASC-1 (KDM4C) demethylase activity; GST-KDM4C 2-372, H3K9me3 peptide, LANCE TR-FRET; inhibition, % at 12.5 µM; Q9H3R0; 96,000 tested, 0.15% active; AID 720574;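 active means mean replicate inhibition above about 25%, with at least 55% of replicates also reaching it, limit read from the data, passing the limit was not always enough; inconclusive means only one of those two conditions met; inactive means neither condition met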
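System: N-terminal GST-fused human GASC-1 (KDM4C) fragment, residues 2-372 / Amount: 10 nM GST-KDM4C in enzyme reaction / Also added: H3K9me3 peptide with Fe(II)/2OG / Times: 30 min demethylation and 1 h detection at room temperature / Signal: LANCE TR-FRET / Read-out basis: Fall in 671/618 emission ratio as inhibition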
T cruzi growth-1: inhibitors of T. cruzi proliferation; T. cruzi beta-gal in NIH3T3, GalScreen luminescence, 90 h; inhibition, % at 8.34 µM; 77,000 tested, 5.9% active; AID 624255;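 active means mean inhibition above about 93%, with at least 55% of replicates each passing it, limit read from the data, passing the limit was not always enough; inconclusive means only one of those two conditions holds; inactive means neither condition holds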
T cruzi growth-2: inhibitors of T. cruzi proliferation; shares compounds with T cruzi growth-1; T. cruzi beta-gal in NIH3T3, GalScreen luminescence, 90 h; inhibition, % at 8.35 µM; 5,600 tested, 72% active; AID 651739;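 active means mean replicate inhibition above about 95% and at least 55% of replicates individually reaching it, limit read from the data; inconclusive means only one of the two criteria is met; inactive means neither criterion is met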
T cruzi growth-3: inhibitors of T. cruzi proliferation; 5,600 tested, 21% active; shares compounds with T cruzi growth-1; AID 651740; T. cruzi beta-gal in NIH3T3, GalScreen luminescence, 90 h; inhibition, % at 2.09 µM;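 active means mean inhibition above about 95%, with at least 55% of replicates also reaching it, limit read from the data; inconclusive means meets just one of the two conditions; inactive means meets neither condition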
3T3 cytotox: NIH/3T3 (mouse) viability loss; shares compounds with T cruzi growth-1; NIH/3T3 viability, CellTiter-Glo ATP luminescence, 90 h; cytotoxicity (signal decrease), % at 8.35 µM; 5,600 tested, 14% active;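 active means mean signal decrease across replicates above about 35% based on untreated-well scatter, with enough replicates individually passing, limit read from the data; inconclusive means no rule stated though some were filed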
3T3 cytotox 2: NIH/3T3 (mouse) viability loss | AID 651744 | inhibition, % at 24.9 µM | NIH/3T3 viability, CellTiter-Glo ATP luminescence, 90 h | 5,600 tested, 56% active | shares compounds with T cruzi growth-1;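 active means mean loss of cell viability signal at or above a set limit, and enough replicates individually reaching it; inconclusive means meets only the mean limit or only the replicate share; inactive means meets neither condition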
A number is an active result; - = inactive; ? = inconclusive; . = not tested or not shown.

SMILES | IDH1 R132H inh | KDM4C inh | T cruzi growth-1 | T cruzi growth-2 | T cruzi growth-3 | 3T3 cytotox | 3T3 cytotox 2
O=C(Nc1ccccc1C(=O)O)c1cccc(S(=O)(=O)Nc2ccccc2)c1 | - | . | . | . | . | . | .
CCc1ccccc1NC(=O)CCCN1C(=O)c2ccccc2C1=O | - | . | . | . | . | . | .
COCC#Cc1ccc([C@H]2[C@H]3CN(C(=O)CN(C)C)CCCCN3[C@H]2CO)cc1 | . | - | - | . | . | . | .
C[C@@H]1CN([C@@H](C)CO)C(=O)c2cc(NC(=O)Nc3cccc4ccccc34)ccc2O[C@@H]1CN(C)Cc1ccc(C(F)(F)F)cc1 | - | - | 105.9 | 105.6 | 107.1 | 52.8 | 46.0
CN(C)CC#Cc1ccc([C@@H]2[C@@H](CO)N3CCCCN(S(=O)(=O)c4ccccc4F)C[C@H]23)cc1 | . | - | 111 | 98 | - | - | 85
O=C(O)CCCCCC(=O)N/N=C/c1cc(O)ccc1Br | - | . | . | . | . | . | .
CS(=O)(=O)N(CC(=O)Nc1cccc(Cl)c1Cl)c1cc(Cl)c(Cl)cc1Cl | - | . | . | . | . | . | .
C[C@H](CO)N1C[C@H](C)[C@H](CN(C)CC2CCCCC2)Oc2ccc(NC(=O)Cc3ccccc3)cc2C1=O | . | - | - | . | . | . | .
CN1C(=O)C2C=CC=CC2N=C1SCc1ccccc1F (stereo unspecified) | - | . | . | . | . | . | .
Cc1cc(C)c(C)c(Oc2coc3cc(OCC(=O)Nc4ccccc4F)ccc3c2=O)c1 | - | . | . | . | . | . | .
COc1ccc(-c2nc(SCc3ccc(OC)c([N+](=O)[O-])c3)n[nH]2)cc1 | - | . | . | . | . | . | .
C[C@H](CO)N1C[C@H](C)[C@H](CN(C)Cc2ccc(Cl)c(Cl)c2)Oc2ccc(NC(=O)Nc3cccc4ccccc34)cc2C1=O | - | - | - | . | . | . | .
Cc1noc(C)c1NC(=O)N(C)C[C@@H]1Oc2c(NS(C)(=O)=O)cccc2C(=O)N([C@@H](C)CO)C[C@H]1C | - | - | - | . | . | . | .
COc1ccc(S(=O)(=O)N2CC[C@@H]3[C@@H](CO)Nc4ccc(-c5ccc(C#N)cc5)cc4[C@@H]32)cc1 | . | - | - | . | . | . | .
CC(C)C#Cc1ccc2c(c1)O[C@H](CN(C)C(=O)Cc1ccccn1)[C@H](C)CN([C@@H](C)CO)S2(=O)=O | . | - | - | . | . | . | .
Cc1noc(C)c1S(=O)(=O)Nc1ccc2c(c1)C(=O)N([C@@H](C)CO)C[C@H](C)[C@H](CN(C)C(=O)Nc1ccc(C(F)(F)F)cc1)OCCCC[C@H](C)O2 | - | - | - | . | . | . | .
COc1ccc(C(=O)NCCCN2CCCC2=O)cc1[N+](=O)[O-] | - | . | . | . | . | . | .
CCOC(=O)c1c(NC(=O)Cn2nnc(-c3ccccc3)n2)sc2c1CCCC2 | - | . | . | . | . | . | .
CCC(=O)N(C)C[C@@H]1Oc2cc(C#CCN(C)C)ccc2S(=O)(=O)N([C@@H](C)CO)C[C@H]1C | - | - | 101.7 | 102.4 | - | - | -
C[C@H](CO)N1C[C@H](C)[C@H](CN(C)Cc2ccc3cccnc3c2)OCc2cnnn2CCCC1=O | - | - | 110.6 | - | - | - | -
CC(C)CC#Cc1ccc2c(c1)O[C@@H](CN(C)C(=O)NC1CCCC1)[C@H](C)CN([C@H](C)CO)S2(=O)=O | - | - | 123 | 109 | - | - | 94
C[C@@H]1CCCCO[C@@H](CN(C)CC2CCCCC2)[C@@H](C)CN([C@@H](C)CO)C(=O)c2cc(NC(=O)Nc3ccc(C(F)(F)F)cc3)ccc2O1 | . | . | 99.4 | ? | 111.8 | 122.5 | 102.9
COc1ccc(-c2ccc([C@@H]3[C@@H](CO)N4CCCCN(C(=O)c5ccc(F)cc5)C[C@H]34)cc2)cc1 | . | - | 123 | ? | - | - | 57
CC(=O)N1CCCCN2[C@H](C1)[C@H](c1ccc(-c3ccc(C)cc3)cc1)[C@@H]2CO | . | - | 100 | 106 | - | - | 29
C[C@@H]1CCCCO[C@@H](CN(C)C(=O)Cc2ccccc2)[C@H](C)CN([C@H](C)CO)C(=O)c2cc(NC(=O)NC3CCCCC3)ccc2O1 | - | - | 100 | 108 | - | - | 26
SMILES | IDH1 R132H inh | KDM4C inh | T cruzi growth-1 | T cruzi growth-2 | T cruzi growth-3 | 3T3 cytotox | 3T3 cytotox 2
O=C(c1cccc(F)c1)N1CCCCN2[C@H](C1)[C@H](c1ccc(-c3ccc(F)cc3)cc1)[C@@H]2CO | . | . | - | . | . | . | .
C/C=C(\C)CC(/C=C(\C)C(O)C(C)/C=C(\C)C(O)C(C)/C=C/C(O)C/C=C/C(O)C(O)C(=O)O)C(=O)O (stereo unspecified) | - | . | . | . | . | . | .
N#C[C@@H]1[C@H](c2ccccc2)[C@@H](CO)N1C(=O)Cc1ccccc1 | . | - | 109.5 | - | - | - | -
OC[C@H]1[C@H](c2ccc(C#Cc3ccccc3F)cc2)[C@@H]2CN(CC3CCOCC3)CCCCN12 | . | - | ? | 106 | - | 41 | 106
C[C@@H]1CCCCO[C@@H](CN(C)Cc2ccccc2)[C@H](C)CN([C@H](C)CO)C(=O)c2cc(NS(=O)(=O)c3ccc(Cl)cc3)ccc2O1 | . | - | - | . | . | . | .
CCc1cnc(N2[C@H](C#N)[C@@H](c3ccc(C4=CCCCC4)cc3)[C@@H]2CO)s1 | . | - | - | . | . | . | .
COc1ccc(-c2cnc3c(c2)C(=O)N([C@H](C)CO)C[C@H](C)[C@H](CN(C)C(=O)Cc2ccncc2)O3)cc1 | - | - | - | . | . | . | .
C[C@@H]1CCCCO[C@H](CN(C)C(=O)Cc2ccccc2)[C@@H](C)CN([C@@H](C)CO)C(=O)c2cc(NC(=O)Nc3ccccc3)ccc2O1 | - | - | - | . | . | . | .
COc1ccc(S(=O)(=O)N[C@@H]2C=C[C@H](CC(=O)N3CCC(Cc4ccccc4)CC3)O[C@@H]2CO)cc1 | - | - | ? | - | - | - | 32.3
COC(=O)CCCCCCC(=O)NN=C1CCCCCC1 | - | . | . | . | . | . | .
CCCC#Cc1ccc([C@@H]2[C@@H](CO)N3CCCCN(S(=O)(=O)c4ccccc4C)C[C@@H]23)cc1 | . | - | 116 | 98 | - | - | 102
COCCNC(=O)C[C@@H]1C[C@@H]2c3cc(N(C)C)ccc3O[C@@H]2[C@H](CO)O1 | - | ? | . | . | . | . | .
O=C(C[C@@H]1C[C@H]2c3cc(NC(=O)Nc4ccccc4F)ccc3O[C@H]2[C@H](CO)O1)NCc1ccccn1 | - | - | . | . | . | . | .
C[C@H]1CN([C@@H](C)CO)S(=O)(=O)c2ccc(C#CC(C)(C)O)cc2O[C@H]1CN(C)Cc1ccccc1 | . | . | - | . | . | . | .
CCS(=O)(=O)N1CCCCN2[C@H](C1)[C@H](c1ccc(-c3ccccc3)cc1)[C@@H]2CO | . | - | - | . | . | . | .
Cn1cc(C(c2ccc([N+](=O)[O-])o2)c2cn(C)c3ccccc23)c2ccccc21 | - | . | . | . | . | . | .
Cc1ccc(S(=O)(=O)Nc2ccc3c(c2)C(=O)N([C@H](C)CO)C[C@H](C)[C@@H](CN(C)S(=O)(=O)c2ccc(F)cc2)OCCCC[C@@H](C)O3)cc1 | - | - | . | . | . | . | .
C[C@@H]1CN([C@@H](C)CO)S(=O)(=O)c2ccc(-c3ccncc3)cc2O[C@@H]1CN(C)C(=O)Nc1ccc(C(F)(F)F)cc1 | - | - | ? | 108 | - | - | 67

Source: PubChem BioAssay (Broad Institute)
